Source: ChEMBL document CHEMBL1687729, “Intracellular activity of antibiotics in a model of human THP-1 macrophages infected by a Staphylococcus aureus small-colony variant strain isolated from a cystic fibrosis patient: pharmacodynamic evaluation and comparison with isogenic normal-phenotype and revertant strains” (Antimicrob Agents Chemother, 2009)
Converted amounts (≈) assume the structure as drawn. The source made the active and inactive calls. The calls are words filed in the database; no cut-off is given here.

Columns and labels:
Staphylococcus aureus [1] = experiment: Antibacterial activity against Staphylococcus aureus SCV isolated from cystic fibrosis patient at pH 7.4 after 48 hrs by broth microdilution method in absence of thymidine; format: functional
Outline: (§1)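 MIC by CLSI broth microdilution in cation-adjusted MH II broth. For oritavancin, 0.002% polysorbate-80 was added and non-tissue-culture-treated plates were used to limit binding to plastic. Plates were read at 24 h for normal and revertant strains and at 48 h for the SCV. Where stated, the SCV was tested with 100 mg/liter thymidine. Growth was aerobic.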

Staphylococcus aureus [2] = experiment: Antibacterial activity against Staphylococcus aureus SCV isolated from cystic fibrosis patient at pH 7.4 after 48 hrs by broth microdilution method in presence of thymidine; format: functional; outline: as §1
Staphylococcus aureus [3] = experiment: Antibacterial activity against revertant Staphylococcus aureus at pH 7.4 after 24 hrs by broth microdilution method
Staphylococcus aureus [4] = experiment: Antibacterial activity against normal phenotype Staphylococcus aureus at pH 7.4 after 24 hrs by broth microdilution method
[5] = (§2) Cmax in human plasma; format: ADME, organism-based; conditions: plasma
[6] = (§3) Fraction unbound in human plasma
Staphylococcus aureus [7] = experiment: Antibacterial activity against Staphylococcus aureus SCV isolated from cystic fibrosis patient infected in human THP-1 cells assessed as log reduction of intracellular CFU level after 24 hrs in presence of thymidine; format: functional, organism-based
Outline: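 SCV-infected THP-1 macrophages are exposed 24 h after phagocytosis to antibiotic, with 100 mg/liter thymidine added to the culture medium together with the drug. Read-out is change in log CFU per mg cell protein from the initial inoculum. Data are means ± SD, n = 3; significance by ANOVA with Tukey's test.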

Staphylococcus aureus [8] = experiment: Antibacterial activity against Staphylococcus aureus SCV isolated from cystic fibrosis patient in cation-adjusted MH 2 broth at pH 5.5 after 48 hrs by broth microdilution method; format: functional
Outline: (§4)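 MIC by CLSI broth microdilution in cation-adjusted MH II broth adjusted to pH 5.5. Readings were taken at 48 h for the SCV and at 24 h for the normal-phenotype strain.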

Staphylococcus aureus [9] = experiment: Antibacterial activity against normal phenotype Staphylococcus aureus in cation-adjusted MH 2 broth at pH 5.5 after 24 hrs by broth microdilution method; format: functional; outline: as §4
Staphylococcus aureus [10] = experiment: Antibacterial activity against Staphylococcus aureus SCV isolated from cystic fibrosis patient in cation-adjusted MH 2 broth assessed as log reduction of extracellular CFU after 5 hrs; format: functional
Outline: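 Broth exposure to total drug levels mimicking human serum Cmax, same concentrations as the intracellular assay, for 5 or 24 h. Medium is CA-MH broth, with 0.002% polysorbate-80 when oritavancin is tested. Samples are plated on brain heart infusion agar and incubated 48 h before SCV colonies are counted. Read-out is Δlog CFU/ml from the initial inoculum.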

Staphylococcus aureus [11] = experiment: Antibacterial activity against revertant Staphylococcus aureus infected in human THP-1 cells assessed as log reduction of extracellular CFU level after 24 hrs; format: functional, organism-based
Staphylococcus aureus [12] = experiment: Antibacterial activity against normal phenotype Staphylococcus aureus in infected in human THP-1 cells assessed as log reduction of extracellular CFU level after 24 hrs; format: functional, organism-based
Staphylococcus aureus [13] = experiment: Antibacterial activity against Staphylococcus aureus SCV isolated from cystic fibrosis patient infected in human THP-1 cells assessed as log reduction of intracellular CFU after 5 hrs; format: functional
Outline: (§5)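 THP-1 macrophages are infected with the SCV strain, then extracellular bacteria are eliminated after phagocytosis. Drug is added at total concentrations mimicking human serum Cmax for 5, 24 or 72 h. Lysates are plated on brain heart infusion agar and counted after 48 h. Read-out is Δlog CFU/mg cell protein from the postphagocytosis inoculum; no drug-free control is run at 72 h.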

Staphylococcus aureus [14] = experiment: Antibacterial activity against Staphylococcus aureus SCV isolated from cystic fibrosis patient infected in human THP-1 cells assessed as log reduction of intracellular CFU after 72 hrs; format: functional; outline: as §5
Staphylococcus aureus [15] = experiment: Antibacterial activity against Staphylococcus aureus SCV isolated from cystic fibrosis patient infected in human THP-1 cells assessed as log reduction of intracellular CFU after 24 hrs; format: functional
Plasma [16] = experiment: as §2; format: ADME, organism-based; conditions: in vivo
Plasma [17] = experiment: as §3

Row | Molecule | MIC (Staphylococcus aureus [1]) | MIC (Staphylococcus aureus [2]) | MIC (Staphylococcus aureus [3]) | MIC (Staphylococcus aureus [4]) | Cmax [5] | fraction unbound [6] | Activity (Staphylococcus aureus [7]) | MIC (Staphylococcus aureus [8]) | MIC (Staphylococcus aureus [9]) | log10cfu (Staphylococcus aureus [10]) | Activity (Staphylococcus aureus [11]) | Activity (Staphylococcus aureus [12]) | log10cfu (Staphylococcus aureus [13]) | log10cfu (Staphylococcus aureus [14]) | log10cfu (Staphylococcus aureus [15]) | Cmax (Plasma [16]) | Fu (Plasma [17])
1 | CCCCCCCCCC(=O)N[C@@H](Cc1c[nH]c2ccccc12)C(=O)N[C@H](CC(N)=O)C(=O)N[C@@H](CC(=O)O)C(=O)N[C@@H]1C(=O)NCC(=O)N[C@@H](CCCN)C(=O)N[C@@H](CC(=O)O)C(=O)N[C@H](C)C(=O)N[C@@H](CC(=O)O)C(=O)NCC(=O)N[C@H](CO)C(=O)N[C@@H]([C@H](C)CC(=O)O)C(=O)N[C@@H](CC(=O)c2ccccc2N)C(=O)O[C@@H]1C | 0.125 µg/mL (≈ 0.0771 µM) | 0.25 µg/mL | 0.25 µg/mL (≈ 0.154 µM) | 0.125 µg/mL (≈ 0.0771 µM) | 57000 ng/mL | 0.1 | Active | 0.25 µg/mL (≈ 0.154 µM) | 0.125 µg/mL (≈ 0.0771 µM) |  |  |  |  |  |  |  | 
2 | CCC[C@@H]1C[C@@H](C(=O)N[C@@H]([C@H]2O[C@H](SC)[C@H](O)[C@@H](O)[C@H]2O)[C@H](C)Cl)N(C)C1 [CLINDAMYCIN] | 0.125 µg/mL (≈ 0.294 µM) | 0.125 µg/mL | 0.125 µg/mL (≈ 0.294 µM) | 0.125 µg/mL (≈ 0.294 µM) | 4000 ng/mL | 0.1 | Active | 1 µg/mL (≈ 2.35 µM) | 1 µg/mL (≈ 2.35 µM) | 2 |  |  |  |  |  |  | 
3 | CC(=O)O[C@H]1C[C@@]2(C)[C@@H](C[C@@H](O)[C@H]3[C@@]4(C)CC[C@@H](O)[C@@H](C)[C@@H]4CC[C@@]32C)/C1=C(\CCC=C(C)C)C(=O)O [FUSIDIC ACID] | 0.03 µg/mL (≈ 0.0581 µM) | 0.03 µg/mL | 0.06 µg/mL (≈ 0.116 µM) | 0.125 µg/mL (≈ 0.242 µM) | 30000 ng/mL | 0.05 | Active | 0.03 µg/mL (≈ 0.0581 µM) | 0.125 µg/mL (≈ 0.242 µM) | 1 | Active | Active |  |  |  |  | 
4 | CC(=O)NC[C@H]1CN(c2ccc(N3CCOCC3)c(F)c2)C(=O)O1 [LINEZOLID] |  |  |  |  | 16000 ng/mL | 0.31 | Active |  |  | 1 |  |  |  |  |  |  | 
5 | COc1c(N2C[C@@H]3CCCN[C@@H]3C2)c(F)cc2c(=O)c(C(=O)O)cn(C3CC3)c12 [MOXIFLOXACIN] | 0.125 µg/mL (≈ 0.311 µM) | 0.125 µg/mL | 0.125 µg/mL (≈ 0.311 µM) | 0.25 µg/mL (≈ 0.623 µM) | 4000 ng/mL |  | Active | 2 µg/mL (≈ 4.98 µM) | 2 µg/mL (≈ 4.98 µM) |  |  |  | 1 | 1 |  |  | 
6 | CN[C@H](CC(C)C)C(=O)N[C@H]1C(=O)N[C@@H](CC(N)=O)C(=O)N[C@H]2C(=O)N[C@H]3C(=O)N[C@H](C(=O)N[C@H](C(=O)O)c4cc(O)cc(O)c4-c4cc3ccc4O)[C@H](O[C@H]3C[C@](C)(N)[C@@H](O)[C@H](C)O3)c3ccc(c(Cl)c3)Oc3cc2cc(c3O[C@@H]2O[C@H](CO)[C@@H](O)[C@H](O)[C@H]2O[C@H]2C[C@](C)(NCc3ccc(-c4ccc(Cl)cc4)cc3)[C@@H](O)[C@H](C)O2)Oc2ccc(cc2Cl)[C@H]1O [ORITAVANCIN] | 0.015 µg/mL (≈ 0.00837 µM) | 0.015 µg/mL | 0.015 µg/mL (≈ 0.00837 µM) | 0.03 µg/mL (≈ 0.0167 µM) | 25000 ng/mL | 0.12 | Active | 0.125 µg/mL (≈ 0.0697 µM) | 0.03 µg/mL (≈ 0.0167 µM) |  |  |  | 1 | 1 | 2.5 |  | 
7 | Cc1onc(-c2ccccc2)c1C(=O)N[C@@H]1C(=O)N2[C@@H]1SC(C)(C)[C@@H]2C(=O)O [OXACILLIN] | 0.125 µg/mL (≈ 0.311 µM) | 0.25 µg/mL | 0.25 µg/mL (≈ 0.623 µM) | 0.5 µg/mL (≈ 1.25 µM) | 64000 ng/mL | 0.07 | Active | 0.015 µg/mL (≈ 0.0374 µM) | 0.03 µg/mL (≈ 0.0747 µM) |  | Active | Active |  |  |  |  | 
8 | CO[C@H]1/C=C/O[C@@]2(C)Oc3c(C)c(O)c4c(O)c(c(/C=N/N5CCN(C)CC5)c(O)c4c3C2=O)NC(=O)/C(C)=C\C=C\[C@H](C)[C@H](O)[C@@H](C)[C@@H](O)[C@@H](C)[C@H](OC(C)=O)[C@@H]1C [RIFAMPIN] | 0.0005 µg/mL (≈ 0.000608 µM) | 0.002 µg/mL | 0.0005 µg/mL (≈ 0.000608 µM) | 0.002 µg/mL (≈ 0.00243 µM) | 18000 ng/mL | 0.15 | Active | 0.0005 µg/mL (≈ 0.000608 µM) | 0.0002 µg/mL (≈ 0.000243 µM) |  |  |  | 1 | 2 |  |  | 
9 | CCCCCCCCCCNCCN[C@@]1(C)C[C@H](O[C@H]2[C@H](Oc3c4cc5cc3Oc3ccc(cc3Cl)[C@@H](O)[C@@H](NC(=O)[C@@H](CC(C)C)NC)C(=O)N[C@@H](CC(N)=O)C(=O)N[C@H]5C(=O)N[C@H]3C(=O)N[C@H](C(=O)N[C@H](C(=O)O)c5cc(O)c(CNCP(=O)(O)O)c(O)c5-c5cc3ccc5O)[C@H](O)c3ccc(c(Cl)c3)O4)O[C@H](CO)[C@@H](O)[C@@H]2O)O[C@@H](C)[C@H]1O [TELAVANCIN] | 0.125 µg/mL (≈ 0.0712 µM) | 0.125 µg/mL | 0.125 µg/mL (≈ 0.0712 µM) | 0.125 µg/mL (≈ 0.0712 µM) | 90000 ng/mL | 0.07 | Active | 0.125 µg/mL (≈ 0.0712 µM) | 0.125 µg/mL (≈ 0.0712 µM) |  |  |  |  |  |  |  | 
10 | CN(C)c1cc(NC(=O)CNC(C)(C)C)c(O)c2c1C[C@H]1C[C@H]3[C@H](N(C)C)C(O)=C(C(N)=O)C(=O)[C@@]3(O)C(O)=C1C2=O [TIGECYCLINE] | 0.125 µg/mL (≈ 0.213 µM) | 0.125 µg/mL | 0.125 µg/mL (≈ 0.213 µM) | 0.125 µg/mL (≈ 0.213 µM) | 1000 ng/mL | 0.2 | Active | 0.125 µg/mL (≈ 0.213 µM) | 0.125 µg/mL (≈ 0.213 µM) | 1 |  |  |  |  |  |  | 
11 | CN[C@H](CC(C)C)C(=O)N[C@H]1C(=O)N[C@@H](CC(N)=O)C(=O)N[C@H]2C(=O)N[C@H]3C(=O)N[C@H](C(=O)N[C@H](C(=O)O)c4cc(O)cc(O)c4-c4cc3ccc4O)[C@H](O)c3ccc(c(Cl)c3)Oc3cc2cc(c3O[C@@H]2O[C@H](CO)[C@@H](O)[C@H](O)[C@H]2O[C@H]2C[C@](C)(N)[C@H](O)[C@H](C)O2)Oc2ccc(cc2Cl)[C@H]1O [VANCOMYCIN] |  |  |  |  | 50000 ng/mL | 0.5 | Active |  |  |  | Active | Active |  |  |  |  | 
12 | GENTAMICIN [listing 1 of 2 here] |  |  |  |  |  |  |  |  |  |  |  |  |  |  |  | 18000 ng/mL | 100%
13 | GENTAMICIN [listing 2 of 2 here] | 0.125 µg/mL | 0.125 µg/mL |  |  |  |  | Active | 4 µg/mL | 8 µg/mL |  |  |  |  |  |  |  | 
